Compound activity as filed in PubChem.
DDE Tn7 FP inh – inhibitors of Tn7 peptide binding to human fibrin DD(E). P02675. FP displacement of FITC-Tn7 peptide from fibrin DD(E); 0% = median of compound wells per plate. inhibition, % at 8.3 µM. 0.13% of 370,000 active. AID 720508;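 active means inhibition above the mean of compounds falling within the control limits plus 3 SD of them, cut at about 14% in these data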;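 further: 0% = plate median of compound wells and 100% = 10 µM Aha-Tn7 peptide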
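Test system: human clot-derived fibrin DD(E) complex / Quantity: 2 µM final DD(E) protein / Incubation: 10 min plus 3 h, room temperature / Measured by: fluorescence polarization / Benchmarks: high control of 10 µM Aha-Tn7 peptide / Replicates: singlicate testing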
Arrestin-AP2 inh – blocks beta-arrestin peptide binding to AP2 adaptin; FITC-arrestin peptide / GST-AP2 beads, flow cytometry; AP2 beta2 appendage carries R879A mutation; inhibition, % at 10 µM; 0.31% of 340,000 active;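 active means inhibition above a set limit, near 3 SD of compounds lacking own fluorescence, cut at about 54% in these data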;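 further: plate controls were DMSO wells for no effect and 5 µM unlabelled arrestin peptide for full effect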
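Test system: GST-tagged AP2 beta2-adaptin appendage (R879A) on 4 µm glutathione beads; also added: fluorescein-tagged arrestin peptide at 50 nM final; timing: 12 min plus 1 h, RT; signal: flow cytometry, FL1 (488/535 nm); read-out: percent drop in bead-associated FITC signal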
CAL PDZ FP-1 – blocks peptide binding to human CAL PDZ domain; inhibition, % at 20 µM; 0.02% of 330,000 active; purified CAL PDZ, TMR-peptide fluorescence polarization, 1 h; Q9HD26;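 active means highest replicate inhibition of at least 40%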;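 further: plate controls were DMSO neutral control wells for no effect and unlabeled competitor peptide control wells for full effect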
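Test system: tagged CAL PDZ domain / Buffer or medium: sodium phosphate/NaCl buffer pH 7.4 with TCEP, IgG, Thesit / Reagent: TMR-labelled reporter peptide T*-PRC34 bound in PDZ groove / Compound dosing: single point, 20 µM / Schedule: 1 h incubation at room temperature before polarization reading / Technique: fluorescence polarization (mP) / Benchmarks: unlabelled peptide, DMSO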
Tn6 DDE FP – inhibitors of Tn6 peptide binding to human fibrin DD(E). P02675. Fibrin DD(E) TRITC-Tn6 fluorescence polarization displacement. inhibition, % at 8.3 µM. 0.21% of 370,000 active;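 active means inhibition above a per-campaign cutoff: mean of compounds within control limits plus 3 SD, cut at about 15% in these data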;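 further: 0% = median of all compound wells on the plate and 100% = blocking peptide control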
CAL PDZ FP-2 – CAL PDZ (human) peptide binding inhibition; Q9HD26; purified CAL PDZ, TMR-peptide fluorescence polarization, 1 h; inhibition, % at 24.9 µM; 0.92% of 300,000 active; AID 602252;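 active means mean inhibition of at least 30% with at least half of replicates also reaching 30%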;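 further: 0% = DMSO neutral control and 100% = excess unlabeled competitor peptide PRC23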
Arr AP2 CP1 – blocks beta-arrestin peptide binding to human AP2 | shares compounds with Arrestin-AP2 inh | inhibition, % at 10 µM | 2% of 1,300 active | GST-AP2 beads, FITC arrestin peptide binding, flow cytometry; GST-fused beta2-adaptin appendage, R879A mutant | AID 504908;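 active means inhibition above a set limit, roughly 3 SD of non-fluorescent compound noise, cut at about 38% in these data; inactive means inhibition at or below that limit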;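 further: loss of bead fluorescence from 50 nM FITC arrestin peptide bound to appendage; 0% = negative control wells and 100% = excess unlabelled arrestin peptide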
Target sequence (P63010 whole entry, looked up, the tested form may be a part, one chain of several): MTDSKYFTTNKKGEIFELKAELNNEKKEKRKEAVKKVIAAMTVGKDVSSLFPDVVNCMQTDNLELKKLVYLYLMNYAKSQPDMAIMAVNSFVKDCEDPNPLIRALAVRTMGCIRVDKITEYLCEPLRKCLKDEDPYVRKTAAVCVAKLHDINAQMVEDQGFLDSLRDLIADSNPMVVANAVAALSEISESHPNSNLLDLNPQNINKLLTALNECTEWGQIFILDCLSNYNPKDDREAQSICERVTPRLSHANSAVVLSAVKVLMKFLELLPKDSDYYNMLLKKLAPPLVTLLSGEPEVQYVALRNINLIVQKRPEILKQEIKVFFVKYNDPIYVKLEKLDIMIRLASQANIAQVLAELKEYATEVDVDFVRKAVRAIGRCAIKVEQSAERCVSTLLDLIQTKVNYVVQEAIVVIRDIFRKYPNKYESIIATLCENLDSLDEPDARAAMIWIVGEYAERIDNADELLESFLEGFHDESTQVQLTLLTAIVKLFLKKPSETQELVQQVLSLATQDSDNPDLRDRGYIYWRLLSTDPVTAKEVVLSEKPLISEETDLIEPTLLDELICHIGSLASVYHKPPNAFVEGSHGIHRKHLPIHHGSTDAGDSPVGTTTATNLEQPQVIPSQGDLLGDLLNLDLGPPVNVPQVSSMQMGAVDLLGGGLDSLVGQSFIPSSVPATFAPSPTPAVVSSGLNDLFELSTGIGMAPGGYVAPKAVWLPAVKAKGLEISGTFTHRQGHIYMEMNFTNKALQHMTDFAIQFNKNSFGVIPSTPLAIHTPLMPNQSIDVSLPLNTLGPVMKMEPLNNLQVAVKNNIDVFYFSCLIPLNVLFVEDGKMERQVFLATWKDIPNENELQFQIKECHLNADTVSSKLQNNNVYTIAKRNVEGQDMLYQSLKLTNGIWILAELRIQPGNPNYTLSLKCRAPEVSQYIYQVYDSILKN
GST GSH counter – counter-screen for beta-arrestin AP2 inhibitors: GST-GSH bead binding; shares compounds with Arrestin-AP2 inh; GST-fluorescein binding to GSH beads, fluorescence; inhibition, % at 10 µM; 2% of 1,300 active; AID 588338;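 active means inhibition above 50%, about 3 SD of the inhibition seen with non-fluorescent compounds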;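 further: fluorescein maleimide labelled GST captured on 4 micron glutathione beads; higher means more loss of bead fluorescence from quenching or blocked binding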
The depositor's hits bear a star; x = no result shown. A selection: hits, their analogues and other compounds. The true share with any hit is near 1.4%.

SMILES	DDE Tn7 FP inh	Arrestin-AP2 inh	CAL PDZ FP-1	Tn6 DDE FP	CAL PDZ FP-2	others
O=c1[nH]c(O)c(C=NCCc2ccccc2)c(=O)[nH]1	-9	-12	-1	-2	84*
CSc1nc2ccccc2c(=O)n1-c1cccnc1	-5	-16	0	-2	79*
Cc1ccc(OC(=O)N(C)C[C@H]2OCc3cnnn3CCCC(=O)N([C@H](C)CO)C[C@H]2C)cc1	8	x	x	-6	x
N#CCCn1cc(C(=O)NCc2ccccc2)c(-c2ccc3c(c2)OCCO3)n1	2	9	4	0	47*
CC(=NCc1cccnc1)c1c(O)n(-c2ccc(Cl)cc2)c(=O)[nH]c1=O	9	10	0	0	46*
O=C(NCCN1CCC2(CC1)C(=O)NCN2c1ccccc1)C(c1ccccc1)c1ccccc1	1	x	x	2	x
Cc1nc2ccc(Cl)cc2c(=O)n1-c1ccc([N+](=O)[O-])cc1	-1	6	x	8	75*
COc1cc2c(c(OC)c1OC)-c1ccc(SC)c(=O)cc1C(N)CC2 (stereo unspecified)	4	9	0	1	-3
COc1ccc(C(=O)O)cc1OC	-3	-5	0	-2	0
O=C(CCN1CCOCC1)NCC(=O)Nc1ccc(Br)cc1C(=O)c1ccccc1	0	-6	-2	-3	36*
CC1CCCN(c2ccc(C(=O)N3CCC4(CC3)OCCO4)cc2[N+](=O)[O-])C1 (stereo unspecified)	6	0	0	-3	-4
CC(=O)N1c2ccccc2C(c2ccccc2)=NCC1C(=O)NCc1ccccc1 (stereo unspecified)	-10	x	x	3	x
Cc1ccccc1CCC[C@H](CC1CCCCC1)CN(C)C(=O)Oc1ccccc1	5	x	x	4	x
Nc1ccc2cc(Br)ccc2c1	6	61*	0	-1	3	Arr AP2 CP1=-2;GST GSH counter=-2
CC(=O)O[C@H]1CC[C@]2(C)C3CC[C@@]4(C)C(C[C@@H](O)[C@@H]4O)C3[C@@H](OC(C)=O)C[C@H]2C1 (stereo partly specified)	7	x	x	-4	x
COc1cccc(CNCCc2ccc(F)cc2)c1	3	5	0	10	77*
C[C@H]1CNCCN1c1ccc(N2CC[C@@H](O)C2)c(C#N)c1	-1	x	x	1	x
CC1CN=C(Nc2ccc(F)c(Cl)c2)S1 (stereo unspecified)	8	-2	0	-5	54*
COc1ccccc1-n1c(-c2ccoc2)nc2ccccc2c1=O	4	20	0	-3	x
CN(CC=CCN(C)P(=S)(N1CC1)N1CC1)P(=S)(N1CC1)N1CC1	6	-15	-1	-5	34*
CCOC(=O)NC1CCc2cc(OC)c(OC)c(OC)c2-c2ccc(OC)c(=O)cc21 (stereo unspecified)	4	-6	-1	7	11
c1cncc(-c2ccc3n2Cc2cnnn2-c2ccccc2-3)c1	-8	x	x	5	x
COc1cc(OC)c(OC)cc1/C=C1/C(=O)NC(=O)N(Cc2ccccc2)C1=O	6	17	1	-7	x
O=C1NC(=O)N(CCC2=CCCCC2)C(=O)/C1=C\c1cccs1	3	55*	-2	-7	0	Arr AP2 CP1=9;GST GSH counter=1
CC[n+]1c(-c2ccccc2)c2cc(N)ccc2c2ccc(N)cc21	6	6	-3	56*	-5
SMILES	DDE Tn7 FP inh	Arrestin-AP2 inh	CAL PDZ FP-1	Tn6 DDE FP	CAL PDZ FP-2	others
O=C(CN1C(=O)[C@@H](Cc2c[nH]c3ccccc23)N=C(c2ccccc2)c2ccccc21)NC1CCCCC1	10	x	x	2	x
O=C(NC(Cc1ccccc1)P(=O)(O)Oc1ccccc1)OCc1ccccc1 (stereo unspecified)	-6	x	x	-4	x
Cc1ccc(CC(=O)N2CCN(C)CC2)cc1	6	55*	-1	5	-2	Arr AP2 CP1=0;GST GSH counter=-1
O=C(c1ccc2c(c1)OCO2)C1CCCN(CC2CCCCC2)C1 (stereo unspecified)	1	-7	-2	0	78*
CCN1C(=O)CC(c2cccnc2)=Nc2ccccc21	0	-31	-7	-3	-3
O=C1CC(c2cccnc2)=NN1c1ccc(Cl)cc1Cl	3	61*	0	5	-3	Arr AP2 CP1=-8;GST GSH counter=8
CN1C(=O)[C@@]23C[C@]4(c5c[nH]c6ccccc56)c5ccccc5N(S(=O)(=O)c5ccccc5)[C@@H]4N2C(=O)[C@@H]1SS3	2	x	x	-3	x
Cc1ccc(/C=C2\C(=O)NC(=S)N(c3ccc(F)cc3)C2=O)s1	3	7	-2	1	2
COC(=O)C1=C(c2ccc(OC)c(OC)c2)C[C@@H]2CC[C@H]1N2C(=O)N1CCC(C)CC1	4	-4	-4	-7	41*
CC(=O)O[C@@H]1CC[C@]2(C)C3CC[C@]4(C)C(=O)[C@H](O)CC4C3[C@@H](OC(C)=O)C[C@H]2C1 (stereo partly specified)	1	3	-1	0	78*
Cc1ccc(-c2nc3ccccc3c(=O)n2-c2cccc(O)c2)cc1	0	-6	-3	-2	58*
COc1ccc2[nH]cc(CCNCc3cccnc3)c2c1	-1	36	-6	-9	-8
O=C(CN1CCCCC1)NCC(=O)Nc1ccc(Br)cc1C(=O)c1ccccc1	-8	-6	-1	0	-7
N#CC1c2ccccc2-n2nncc2CN1C(=O)c1ccc([N+](=O)[O-])o1 (stereo unspecified)	-3	x	x	2	x
COc1ccc2c3c([nH]c2c1)C(C)=NCC3	-3	-7	5	-1	-3
O=C(CN1C(=O)[C@@H](Cc2ccccc2)N=C(c2ccccc2)c2ccccc21)NC1CCCCC1	-5	x	x	-2	x
CC[n+]1c(/C=C/C=C/c2ccc(N(C)C)cc2)sc2ccccc21	-2	17	1	73*	x
COc1cc(OC)c(OC)cc1/C=C1\C(=O)NC(=O)N(Cc2ccccc2)C1=O	-1	7	0	-2	67*
Cc1ccnc(NC(=O)CCCc2ccc(N(CCCl)CCCl)cc2)n1	-3	-4	15	-7	51*
O=C(O)c1cc[c]([Hg][Cl])cc1	x	95*	1	x	-2
CCn1c(O)c(/C=N/NC(=O)c2ccccc2)c(=O)[nH]c1=S	1	-8	0	1	74*
Cc1cccc(N2C(=O)NC(=O)/C(=C\c3ccc(N4CCOCC4)cc3)C2=O)c1	-4	-3	-1	0	56*
CN1c2ccc(Br)cc2[C@H]2NCC[C@H]2[C@H]1CO	5	x	x	6	x
